The source made the active and inactive calls. The calls are words filed in the database; no cut-off is given here.
Experiments:
Thymidine phosphorylase = biological target: T1, Thymidine phosphorylase (Homo sapiens, UniProt P19971); assay: Inhibition of recombinant human thymidine phosphorylase expressed in Escherichia coli Rosetta (DE3) cells using thymidine as substrate after 1 min by UV/visible spectrophotometry
T1 sequence (P19971 whole entry): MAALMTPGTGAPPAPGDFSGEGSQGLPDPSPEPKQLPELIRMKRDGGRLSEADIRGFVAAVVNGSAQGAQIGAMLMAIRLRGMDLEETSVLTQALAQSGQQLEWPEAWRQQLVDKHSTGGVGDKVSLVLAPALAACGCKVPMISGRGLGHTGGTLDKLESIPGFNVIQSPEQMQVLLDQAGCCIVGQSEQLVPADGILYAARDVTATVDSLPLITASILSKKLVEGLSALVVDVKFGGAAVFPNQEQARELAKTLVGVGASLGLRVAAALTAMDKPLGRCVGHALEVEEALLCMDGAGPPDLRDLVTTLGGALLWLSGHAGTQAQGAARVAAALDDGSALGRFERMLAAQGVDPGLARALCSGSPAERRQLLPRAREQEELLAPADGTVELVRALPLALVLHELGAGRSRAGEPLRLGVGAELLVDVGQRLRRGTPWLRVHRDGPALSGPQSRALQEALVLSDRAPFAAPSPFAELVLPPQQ

U-87 MG [1] = assay: Antitumor activity against human U87MG cells xenografted in BALB/c nude mouse assessed as tumor growth inhibition 50 mg/kg/day, ip administered for 14 days; assay type: functional, organism-based; settings: U-87MG ATCC
Outline: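 5 x 10⁵ U-87 MG cells implanted subcutaneously in right flank of male BALB/c nude mice; at about 50 mm³, randomized to saline or ip 50 mg/kg/day, with temozolomide 50 mg/kg/day in the combination arm, for 14 days. Relative tumor volume = volume on day / day 0; TGI on day 14 = [1 − RTV treated/RTV control] x 100. Two-way ANOVA with Bonferroni.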

U-87 MG [2] = assay: Induction of apoptosis in human U87MG cells xenografted in BALB/c nude mouse assessed as caspase-3 levels at 50 mg/kg, ip after 14 days by immunohistochemistry; assay type: functional, organism-based; settings: U-87MG ATCC
Outline: (§1)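 Male BALB/c nude mice implanted subcutaneously with 5 x 10⁵ U-87 MG cells in the right flank. Treated IP at 50 mg/kg/day for 14 days, with saline controls, starting once tumors reached about 50 mm³. Tumors fixed in formaldehyde and cut at 3 µm. Citrate pH 6 antigen retrieval.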

U-87 MG [3] = assay: Anti-angiogenic activity in tumor of human U87MG cells xenografted in nude BALB/c mouse assessed as reduction in VEGF staining at 50 mg/kg, ip administered for 14 days by immunohistochemistry; assay type: functional, organism-based; settings: U-87MG ATCC
Outline: (§2)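 Male nude mice bearing subcutaneous right-flank xenografts of 5 x 10⁵ U-87 MG cells; dosing began at about 50 mm³ tumors, ip daily for 14 days. Tumors formalin-fixed, paraffin sections 3 µm; citrate pH 6 antigen retrieval at 95-98 °C; primary antibody overnight at 4 °C, HRP secondary, DAB. Positive area quantified by optical density at x200, 4 images per tumor; mean ± SEM, one-way ANOVA with Dunnett.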

U-87 MG [4] = assay: In-vivo inhibition of cell proliferation in human U87MG cells xenografted in BALB/c nude mouse at 50 mg/kg, ip after 14 days by Ki-67b-staining based assay; assay type: functional, organism-based; settings: U-87MG ATCC; outline: as §1
U-87 MG [5] = assay: Anti-angiogenic activity in tumor of human U87MG cells xenografted in nude BALB/c mouse assessed as reduction in number of blood vessels at 50 mg/kg, ip administered for 14 days by hematoxylin and eosin-staining based light microscopy; assay type: functional, organism-based; settings: U-87MG ATCC
Outline: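 U-87 MG flank xenografts (5 x 10⁵ cells) in male nude mice; ip treatment daily from about 50 mm³ for 14 days, with temozolomide at 50 mg/kg/day in the co-treatment arm. Vessel density counted on HE-stained 3 µm sections by hot-spot method, mean of four fields per tumor at x200, avoiding gross haemorrhage. One-way ANOVA/Dunnett.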

U-87 MG [6] = assay: Anti-angiogenic activity in tumor of human U87MG cells xenografted in nude BALB/c mouse assessed as reduction in CD31 staining at 50 mg/kg, ip administered for 14 days by immunohistochemistry; assay type: functional, organism-based; settings: U-87MG ATCC; outline: as §2
[7] = Toxicity in nude BALB/c mouse xenografted with human U87MG cells assessed as reduction in body weight at 50 mg/kg, […]; assay type: organism-based; set-up: scale not given: the % may be the effect or the level left; settings: in vivo, ip, 120 h

IC50 (Thymidine phosphorylase) [µM]	SMILES	TGI (U-87 MG [1])	Activity (U-87 MG [2])	Activity (U-87 MG [3])	inhibition (U-87 MG [4])	Activity (U-87 MG [5])	Activity (U-87 MG [6])	Activity [7] [%]
> 100	CCCN(CCC)Cc1[nH]c(=O)[nH]c(=O)c1I	–	–	–	–	–	–	–
> 100	O=c1[nH]c(CNCC(O)CO)c(Br)c(=O)[nH]1 (centres undefined)	–	–	–	–	–	–	–
–	Cn1nnc2c(C(N)=O)ncn2c1=O [TEMOZOLOMIDE]	Active	inactive	inactive	inactive	inactive	inactive	< 20
